From ChEMBL document CHEMBL1139981, “Novel heterocyclic thyromimetics. Part 2” (Bioorg Med Chem Lett, 2007)

What was measured:
[1] = biological target: T1, Thyroid hormone receptor (Homo sapiens, UniProt P10827+P10828); test: Agonist activity at THR in HepG2 cells by whole cell assay; type: functional, cell-based
T1 sequence (P10827 whole entry): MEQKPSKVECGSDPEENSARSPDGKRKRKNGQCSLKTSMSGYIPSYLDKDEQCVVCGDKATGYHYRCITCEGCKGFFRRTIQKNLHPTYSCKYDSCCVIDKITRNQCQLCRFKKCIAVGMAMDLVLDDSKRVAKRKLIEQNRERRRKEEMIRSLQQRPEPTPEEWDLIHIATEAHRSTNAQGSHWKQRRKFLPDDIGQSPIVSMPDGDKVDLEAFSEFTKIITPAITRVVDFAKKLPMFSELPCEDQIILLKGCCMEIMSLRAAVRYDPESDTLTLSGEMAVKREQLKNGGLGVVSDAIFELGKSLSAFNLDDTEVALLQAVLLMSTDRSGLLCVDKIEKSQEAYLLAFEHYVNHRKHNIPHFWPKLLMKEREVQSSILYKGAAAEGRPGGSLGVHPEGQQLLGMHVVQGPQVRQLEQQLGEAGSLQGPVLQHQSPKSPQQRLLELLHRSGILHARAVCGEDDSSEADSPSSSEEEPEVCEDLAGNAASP
T1 sequence (P10828 whole entry): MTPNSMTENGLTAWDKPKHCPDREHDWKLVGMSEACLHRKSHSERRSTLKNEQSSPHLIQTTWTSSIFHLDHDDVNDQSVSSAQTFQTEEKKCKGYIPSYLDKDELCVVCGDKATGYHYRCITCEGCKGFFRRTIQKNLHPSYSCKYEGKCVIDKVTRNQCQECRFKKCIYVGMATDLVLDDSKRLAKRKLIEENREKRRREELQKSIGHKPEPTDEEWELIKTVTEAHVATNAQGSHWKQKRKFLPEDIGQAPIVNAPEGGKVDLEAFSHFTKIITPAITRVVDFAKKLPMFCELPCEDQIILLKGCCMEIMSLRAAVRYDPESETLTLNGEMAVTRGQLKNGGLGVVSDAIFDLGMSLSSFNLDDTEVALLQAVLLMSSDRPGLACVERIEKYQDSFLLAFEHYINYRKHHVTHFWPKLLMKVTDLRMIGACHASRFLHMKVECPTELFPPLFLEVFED

[2] = tested on: Mus musculus; test: Reduction in serum cholesterol in NMIR mouse at 1.0 mg/ kg, po after 7 days; type: functional; parameters: scale not given: the % may be the effect or the level left
How it was run: (§1)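 At study end, blood was taken retro-orbitally. Serum cholesterol (and triglycerides) were measured enzymatically with commercial kits on an autoanalyzer. Reduction is expressed as percent versus the control group.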

[3] = tested on: Mus musculus; test: Increase in heart weight in C57BL/6J mouse at 3.0 mg/kg, po after 11 days; type: functional
How it was run: (§2)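 C57BL/6J mice, 10-12 per group, dosed orally by gavage once daily for 11 days in solutol/ethanol/water 10:10:80. Doses were 0.1, 0.3 and 3.0 mg/kg, given as the ethyl ester. At study end, heart rate was measured by non-invasive tail cuff, then the animals were sacrificed and hearts weighed. Heart weight change is expressed versus control.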

[4] = tested on: Mus musculus; test: Reduction in serum cholesterol in NMIR mouse at 0.1 mg/kg, po after 7 days; type: functional; parameters: scale not given: the % may be the effect or the level left; how it was run: as §1
[5] = tested on: Mus musculus; test: Reduction in serum cholesterol in NMIR mouse at 0.3 mg/ kg, po after 7 days; type: functional; parameters: scale not given: the % may be the effect or the level left; how it was run: as §1
[6] = tested on: Mus musculus; test: Reduction in serum cholesterol in NMIR mouse at 3.0 mg/ kg, po after 7 days; type: functional; parameters: scale not given: the % may be the effect or the level left; how it was run: as §1
[7] = tested on: Mus musculus; test: Increase in heart weight in C57BL/6J mouse at 0.3 mg/kg, po after 11 days; type: functional; how it was run: as §2
[8] = tested on: Mus musculus; test: Increase in heart weight in C57BL/6J mouse at 0.1 mg/kg, po after 11 days; type: functional; how it was run: as §2

EC50 [1] [nM] | SMILES | also measured
70 | CC(C)c1cc(Oc2c(C(C)C)cc(CC3SC(=O)NC3=O)cc2C(C)C)ccc1O (centres undefined) | –
1000 | Cc1cc2c(CC(=O)O)coc2c(C)c1Oc1ccc(O)cc1 | –
110 | Cc1cc2oc(C(=O)O)cc2c(C)c1Oc1ccc(O)c(C(C)C)c1 | –
0.06 | Cc1ccc(CC2CC(=O)NC(=O)S2)c(C)c1Oc1ccc(O)c(C(C)C)c1 (centres undefined) | –
22 | O=C(O)c1cc2c(Br)c(Oc3ccc(O)c(C(O)c4ccc(F)cc4)c3)c(Br)cc2o1 (centres undefined) | –
210 | O=C(O)c1cc2c(Br)c(Oc3ccc(O)c(C(=O)c4ccc(F)cc4)c3)c(Br)cc2o1 | –
1000 | COc1ccc(Oc2c(Br)cc3oc(C(=O)O)cc3c2Br)cc1C(C)C | –
5.1 | Cc1cc2c(c(C)c1Oc1ccc(O)c(C(C)C)c1)CC(CC(=O)O)O2 (centres undefined) | –
0.3 | Cc1cc2c(CC(=O)O)coc2c(C)c1Oc1ccc(O)c(C(C)C)c1 | Activity [2]: 39%; Activity [3]: 27%; Activity [4]: 32%; Activity [5]: 34%; Activity [6]: 41%; Activity [7]: 17%; Activity [8]: 12%
0.08 | Cc1cc(CC2SC(=O)NC2=O)cc(C)c1Oc1ccc(O)c(C(C)C)c1 (centres undefined) | –
1000 | CC(C)c1cc(Oc2ccc3oc(C(=O)O)cc3c2)ccc1O | –
7 | CC(C)c1cc(Oc2c(Br)cc3oc(C(=O)O)cc3c2Br)ccc1O | –
